PfG6PD inh: PfG6PD (Plasmodium falciparum) enzyme inhibition; PfGluPho enzyme, NADPH resazurin-diaphorase fluorescence; inhibition, % at 20 µM; actives 0.78% (n = 350,000);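 active = inhibition reaching at least a set limit at 20 µM in the primary screen, cut at about 59% in these data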
Beta2AR agonist: activates human beta-2 adrenergic receptor causing internalization; P07550; response, % (concentration not given with the values); AID 504454; Am2.2-beta2AR cells, FAP receptor internalization, flow cytometry; actives 0.43% (n = 340,000);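 active = response above a set limit, near 3 SD of response in nonfluorescent compounds, cut at about 42% in these data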
Target sequence (P07550 whole entry, looked up): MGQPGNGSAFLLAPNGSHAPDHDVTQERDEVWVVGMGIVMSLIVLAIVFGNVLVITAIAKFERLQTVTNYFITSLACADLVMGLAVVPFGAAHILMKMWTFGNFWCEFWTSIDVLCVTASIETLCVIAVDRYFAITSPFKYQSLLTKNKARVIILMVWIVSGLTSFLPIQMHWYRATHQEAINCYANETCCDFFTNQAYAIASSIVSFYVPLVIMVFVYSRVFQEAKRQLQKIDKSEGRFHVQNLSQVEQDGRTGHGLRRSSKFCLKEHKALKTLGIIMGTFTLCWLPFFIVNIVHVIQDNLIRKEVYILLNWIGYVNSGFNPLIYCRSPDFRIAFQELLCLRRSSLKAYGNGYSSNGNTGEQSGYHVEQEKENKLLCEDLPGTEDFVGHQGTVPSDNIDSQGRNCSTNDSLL
APJ antag: APJ receptor antagonism; P35414; CHO-K1 APJ beta-arrestin complementation, luminescence; inhibition, % at 20 µM; actives 0.32% (n = 330,000);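 active = inhibition above about 40% at 20 µM, limit read from the data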;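 note: cells challenged with 10 nM apelin-13 agonist together with compound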
Target sequence (P35414 whole entry, looked up): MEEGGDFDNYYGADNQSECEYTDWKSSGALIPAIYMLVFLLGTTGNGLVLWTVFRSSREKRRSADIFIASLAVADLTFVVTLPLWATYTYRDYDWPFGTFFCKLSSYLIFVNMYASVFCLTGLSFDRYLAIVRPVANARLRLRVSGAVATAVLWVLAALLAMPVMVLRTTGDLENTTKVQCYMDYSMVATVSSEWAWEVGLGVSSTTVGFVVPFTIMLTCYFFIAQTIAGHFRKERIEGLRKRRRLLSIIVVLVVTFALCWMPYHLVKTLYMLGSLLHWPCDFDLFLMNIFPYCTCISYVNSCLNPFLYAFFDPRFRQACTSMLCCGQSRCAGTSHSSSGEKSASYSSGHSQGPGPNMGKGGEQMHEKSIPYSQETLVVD
CCR6 antagonist: blocks CCL20-driven beta-arrestin recruitment at human CCR6. actives 0.49% (n = 340,000). CHO-K1 CCR6 PathHunter beta-arrestin, luminescence, CCL20-stimulated. inhibition, % at 20 µM. P51684. AID 493098;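 active = compounds whose inhibition of the agonist-driven luminescence signal at 20 µM reaches about 50%, limit read from the data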;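 note: cells stimulated with CCL20 at 14 nM final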
CXCR6 inh: CXCR6 (human) receptor inhibition; inhibition, % at 20 µM; actives 0.36% (n = 360,000); CHO-K1 PathHunter CXCR6 beta-arrestin, luminescence; AID 602244; in the data active = inhibition above about 34%, passing the limit was not always enough;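 note: antagonist mode with CXCL16 agonist at 10 nM final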
APJ ag: agonists of human APJ apelin receptor | CHO-K1 APJ PathHunter beta-arrestin, luminescence; 0% DMSO wells, 100% apelin | activation, % at 20 µM | P35414 | actives 0.11% (n = 330,000) | AID 2520;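 active = activation more than six SD over the plate average, tested at 20 µM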
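Test system: CHO-K1 APJ beta-arrestin complementation cell line. Amount: cell density 1000 per well. Controls: DMSO negative, 10 nM Apelin-13 positive. Signal: luminescent beta-gal fragment complementation, chemiluminescent substrate. Read-out basis: agonist-driven arrestin binding to APJ. Timing: compound stimulation 90 min at 25 °C, detection 60 min.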
PfGluPho conf: PfG6PD inhibition, single-dose confirmed | recombinant PfGluPho, NADPH-diaphorase-resazurin fluorescence | shares compounds with PfG6PD inh | inhibition, % at 20 µM | AID 504753 | actives 34% (n = 2,400);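 active = inhibition of at least 50% at 20 µM in any single replicate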
Diaph ctr 10uM: inhibits diaphorase or oxidizes, flagging false PfG6PD hits; shares compounds with PfG6PD inh; diaphorase-coupled resazurin reduction, fluorescence, NADPH 10 uM; inhibition, % at 20 µM; actives 39% (n = 820); AID 504862;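 active = average inhibition reaching 50% or more with the compound at 20 µM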;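 note: resorufin red fluorescence formed as diaphorase reduces resazurin using NADPH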
Diaph ctr 30uM: counter-screen for P. falciparum G6PD inhibitors: diaphorase inhibitors, oxidizers | Diaphorase/resazurin coupled assay, resorufin fluorescence, 30 uM NADPH | shares compounds with PfG6PD inh | actives 29% (n = 820) | inhibition, % at 20 µM;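 active = inhibition averaging 50% or more, tested at 20 µM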
Large screens that a line does not name were inactive (follow-up assays come after a bar, where shown). Hits are enriched below; roughly 1.7% of the tested compounds scored in any of these assays.

Cc1ccc(-n2ncc3c2CC(C)(C)CC3NC(=O)c2ccccn2)cc1 (stereo unspecified)	none
O=S(=O)(c1cccs1)N1CCCc2cccc(O)c21	PfG6PD inh 93 | PfGluPho conf inactive
N#CC1=C2SCN(Cc3ccco3)CN2C(=O)CC1c1ccccc1F (stereo unspecified)	PfG6PD inh 67.0 | PfGluPho conf inactive
C/C(=N\Nc1nc2ccccc2s1)c1ccc(Br)s1	none
Cc1cc(C(=O)O)ccc1-n1c(C)cc(C=C2C(=O)c3ccccc3C2=O)c1C	PfG6PD inh 80.3 | PfGluPho conf 46.8 | Diaph ctr 10uM 59.7 | Diaph ctr 30uM inactive
Cc1ccc(NC(=O)c2ccc(Br)o2)c([N+](=O)[O-])c1	none (no result: APJ antag, APJ ag)
CN(C)c1ccc(N=Nc2ccc(C(=O)O)cc2)cc1	none
Nc1c(N(CCO)C(=O)c2ccccc2OCc2ccccc2Cl)c(=O)[nH]c(=O)n1Cc1ccccc1	none (no result: APJ antag, APJ ag)
Oc1ccc(C23CC4CC(CC(C4)C2)C3)cc1O	PfG6PD inh 83 (no result: APJ antag, APJ ag) | PfGluPho conf 71 | Diaph ctr 10uM inactive | Diaph ctr 30uM inactive
CCn1cc(/C=N/NC(=O)c2ccc(C#N)cc2F)c2ccccc21	PfG6PD inh 107 | PfGluPho conf 89 | Diaph ctr 10uM 81 | Diaph ctr 30uM 64
CN(C)S(=O)(=O)c1cccc(-n2sc3ccccc3c2=O)c1	PfG6PD inh 115 | PfGluPho conf 111 | Diaph ctr 10uM inactive | Diaph ctr 30uM inactive
c1ccc(Cn2c(-c3ccco3)nc3nc4ccccc4nc32)cc1	none
Cc1ccc(NCc2ccc(O)c3ncccc23)cc1	none
Cc1nc2scc(-c3ccccc3)c2c(=O)n1N=C1C=CC(=O)C=C1	PfG6PD inh 113.5, CCR6 antagonist 99.2 (no result: Beta2AR agonist, CXCR6 inh) | PfGluPho conf 111.5 | Diaph ctr 10uM 95.4 | Diaph ctr 30uM 89.0
O=S(=O)(Nc1ccc(Br)cc1)c1cccc(NC(=S)NCCN2CCOCC2)c1	none
CCCCCC(=O)Nc1cccc(S(=O)(=O)NC2=NCCC2)c1	none
COc1cccc(NC(=O)CN2C(=O)NC(Cc3c[nH]c4ccccc34)C2=O)c1 (stereo unspecified)	none
Cc1cc(-n2c(C)cc(C(=O)COc3ccc4ccc(=O)oc4c3)c2C)no1	PfG6PD inh 89 | PfGluPho conf inactive
COc1cccc(CNC(=S)Nc2ccc3c(c2)c(=O)n(C)n3Cc2ccccc2)c1	none (no result: PfG6PD inh, Beta2AR agonist, APJ antag, CCR6 antagonist, APJ ag)
O=C(Cn1sc2ccccc2c1=O)Nc1ccc(Br)cc1	PfG6PD inh 123 (no result: Beta2AR agonist, APJ antag, CCR6 antagonist, APJ ag) | PfGluPho conf 91 | Diaph ctr 10uM inactive | Diaph ctr 30uM inactive
CN1C(=O)NC(c2ccc(C(F)(F)F)cc2)C2=C1CC(C)(C)CC2=O (stereo unspecified)	none
CC1CC(C)CN(C(=O)COC(=O)COc2ccccc2C#N)C1 (stereo unspecified)	none
COc1cccc(OCc2cc(/C=N/Nc3ccc(C(=O)O)cc3)ccc2OC)c1	none
COc1cccc2sc3ccc(C#CC4(O)CCCCC4)cc3c(=O)c12	PfG6PD inh 68 | PfGluPho conf inactive
O=C1C(Cl)=C(O)C2(Cl)C(Cl)=C(Cl)C12Cl (stereo unspecified)	none (no result: APJ antag, APJ ag)
O=C(Cn1sc2ccccc2c1=O)Nc1ccc(Cl)cc1	PfG6PD inh 125 (no result: Beta2AR agonist, APJ antag, CCR6 antagonist, APJ ag) | PfGluPho conf 96 | Diaph ctr 10uM inactive | Diaph ctr 30uM inactive
O=C(Cn1sc2ccccc2c1=O)Nc1ccc(F)cc1	PfG6PD inh 125 (no result: Beta2AR agonist, APJ antag, CCR6 antagonist, APJ ag) | PfGluPho conf 106 | Diaph ctr 10uM inactive | Diaph ctr 30uM inactive
O=C(NCc1cccc(C(F)(F)F)c1)c1ccc2nc([C@H]3C[C@H](O)[C@@H](CO)O3)[nH]c2c1	none (no result: PfG6PD inh, Beta2AR agonist, APJ antag, CCR6 antagonist, APJ ag)
Cc1ccc(Nc2n[nH]c(=S)s2)c(C)c1	PfG6PD inh 71 (no result: Beta2AR agonist, APJ antag, CCR6 antagonist, APJ ag) | PfGluPho conf inactive
CCOC(=O)c1c(-c2ccc(C)o2)csc1NC(=O)COC(=O)c1cccs1	PfG6PD inh 59 | PfGluPho conf inactive
Nc1c(C(=O)NCc2cccnc2)sc(=S)n1-c1ccccc1	none | PfGluPho conf inactive
COC(=O)[C@H](CCSC)NC(=O)c1cc2c(cn1)[nH]c1ccccc12	PfG6PD inh 80.1 | PfGluPho conf 57.3 | Diaph ctr 10uM inactive | Diaph ctr 30uM inactive
COc1cccc(Nc2n[nH]c(=S)s2)c1	PfG6PD inh 62 | PfGluPho conf inactive
O=C(CNC(=O)c1cccs1)OCC(=O)c1ccc([N+](=O)[O-])cc1	PfG6PD inh 67.8 | PfGluPho conf 48.6 | Diaph ctr 10uM inactive | Diaph ctr 30uM inactive
C[C@H](CO)N1C[C@H](C)[C@H](CN(C)S(=O)(=O)c2ccc(C#N)cc2)OCc2cnnn2CCCC1=O	none (no result: Beta2AR agonist, APJ antag, CCR6 antagonist, APJ ag)
Cc1ccc(S(=O)(=O)N2CCOCC2)cc1C(=O)N1CCN(S(=O)(=O)c2ccccc2F)CC1	none (no result: APJ antag, APJ ag)
COc1ccc(/C=N/Nc2cc(C)nc3c(C)cccc23)cc1	PfG6PD inh 76 | PfGluPho conf inactive
CCOC(=O)c1sc(=S)n(C)c1NC(=O)c1ccccc1C	none
CN(C(=O)COc1ncnc2ccc(Br)cc12)C1CCCCC1	none (no result: Beta2AR agonist, APJ antag, CCR6 antagonist, APJ ag)
c1ccc(C2=Nn3c(nnc3-c3cc(-c4ccccc4)n[nH]3)SC2)cc1	PfG6PD inh 59.9 | PfGluPho conf inactive
O=C1C=C(O)c2c(O)cccc2C1=O	none (no result: PfG6PD inh, Beta2AR agonist, CCR6 antagonist, CXCR6 inh)
COc1ccc(C)cc1N(C(=O)c1ccco1)C(C(=O)NC1CCCC1)c1ccc(N2CCOCC2)cc1 (stereo unspecified)	none
Cc1ccc(S(=O)(=O)N(C)CC(=O)Nc2cc(C)ccn2)cc1	none
Cc1ccc(NC(=O)c2cc(C)n(-c3cccc(C)c3)c2C)cc1	PfG6PD inh 81.6 | PfGluPho conf inactive
Cc1ccc(-c2nc3ccc([N+](=O)[O-])cc3[nH]2)cc1	PfG6PD inh 99.0 | PfGluPho conf inactive
Cc1cc(C)nc(NC(=O)CSc2nc3ccccc3s2)n1	none
COc1ccc(NC(=O)CCNC(=O)N2CC(=O)Nc3ccccc32)cc1OC	none (no result: Beta2AR agonist, APJ antag, CCR6 antagonist, APJ ag)
CC(NC1=CC(=O)c2cccnc2C1=O)C(O)c1ccccc1 (stereo unspecified)	PfG6PD inh 105 (no result: APJ antag, APJ ag) | PfGluPho conf 74 | Diaph ctr 10uM inactive | Diaph ctr 30uM inactive
CSC(=S)NN=C(C)c1cccc(C)n1	PfG6PD inh 95.3 (no result: APJ antag, APJ ag) | PfGluPho conf inactive
O=C(Oc1ccc(Br)cc1C(=S)N1CCOCC1)c1ccc([N+](=O)[O-])cc1[N+](=O)[O-]	PfG6PD inh 60 | PfGluPho conf inactive
O=[N+]([O-])c1cccc(-c2nc3ccc([N+](=O)[O-])cc3[nH]2)c1	PfG6PD inh 107.8 | PfGluPho conf 72.5 | Diaph ctr 10uM 60.5 | Diaph ctr 30uM 59.1
COc1ccccc1Nc1n[nH]c(=S)s1	none
